Results on 46 compounds are retold here after ChEMBL document CHEMBL1127330, “N-Phosphonomethyl dipeptides and their phosphonate prodrugs, a new generation of neutral endopeptidase (NEP, EC 3.4.24.11) inhibitors” (J Med Chem, 1994).

Some results are limits rather than exact numbers.

One assay concerns the target T1, Neprilysin (Rattus norvegicus, UniProt P07861).
T1 sequence (P07861 whole entry): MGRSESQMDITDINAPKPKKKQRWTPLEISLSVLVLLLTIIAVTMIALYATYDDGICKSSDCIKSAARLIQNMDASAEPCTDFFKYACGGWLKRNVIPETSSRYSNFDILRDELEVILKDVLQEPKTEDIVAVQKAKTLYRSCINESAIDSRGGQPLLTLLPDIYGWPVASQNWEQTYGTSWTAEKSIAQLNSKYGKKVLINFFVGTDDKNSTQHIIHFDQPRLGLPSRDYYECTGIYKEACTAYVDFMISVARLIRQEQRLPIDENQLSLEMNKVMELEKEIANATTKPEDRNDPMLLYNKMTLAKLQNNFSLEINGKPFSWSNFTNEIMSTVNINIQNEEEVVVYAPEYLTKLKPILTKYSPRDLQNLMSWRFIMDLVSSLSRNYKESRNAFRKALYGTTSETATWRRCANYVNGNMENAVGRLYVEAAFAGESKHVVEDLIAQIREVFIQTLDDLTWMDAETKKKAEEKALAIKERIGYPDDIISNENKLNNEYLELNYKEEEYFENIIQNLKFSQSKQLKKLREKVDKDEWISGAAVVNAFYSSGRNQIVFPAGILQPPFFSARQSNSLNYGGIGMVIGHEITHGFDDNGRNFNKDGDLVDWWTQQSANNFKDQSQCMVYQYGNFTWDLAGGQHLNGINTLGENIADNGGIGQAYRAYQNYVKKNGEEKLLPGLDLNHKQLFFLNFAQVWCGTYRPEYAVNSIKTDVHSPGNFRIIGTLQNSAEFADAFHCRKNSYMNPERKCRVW
The experiment in a line: In vitro inhibition of Neutral endopeptidase (NEP) enzyme.

Assay [1] is described as follows: Ratio of maximum plasma concentration (C) measured ex vivo to that of IC50 of (10a or 10c) in rat treated intravenously with 10 mg/kg. It counts as functional. Conditions: route intravenous. In outline:
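Conscious rats, femorally catheterised 24 h earlier, dosed iv at 10 mg/kg. Arterial blood was sampled before and at intervals after dosing into EDTA, then centrifuged. Plasma was ultrafiltered through a 30 000 MW cutoff with 0.1 N HCl at 10 °C. Unbound active inhibitor in the ultrafiltrate was measured by GAAP/rat kidney membrane NEP assay and expressed relative to the IC50 of the active metabolite.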

As usually defined, the IC50 is the concentration that inhibits the measured activity by half. The compound `COP(=O)(O)CNC(Cc1ccc(-c2ccccc2)cc1)C(=O)NCCC(=O)O` (configuration not stated) registered an IC50 at Neprilysin of 301 nM.

On to `O=C(O)CCCNC(=O)C(Cc1ccc(-c2ccccc2)cc1)NCP(=O)(O)O` (configuration not stated), for which, on Neprilysin, the IC50 worked out at 11 nM. Consider `O=C(O)CCNC(=O)[C@H](Cc1ccc(-c2ccccc2)cc1)NCP(=O)(OC1CCc2ccccc21)OC1CCc2ccccc21` (some centres not stated), for which the Ratio in assay [1] came to 41. Regarding `Cc1cc(C)cc(OP(=O)(CN[C@@H](Cc2ccc(-c3ccccc3)cc2)C(=O)NCCC(=O)O)Oc2cc(C)cc(C)c2)c1`, in assay [1], the Ratio is 149. With `CCOC(=O)CCNC(=O)[C@H](Cc1ccc(-c2ccccc2)cc1)NCP(=O)(Oc1ccccc1)Oc1ccccc1`, in assay [1], the Ratio stood at 160. On the same count and under the same terms, the same measure for `Cc1ccc(OP(=O)(CN[C@@H](Cc2ccc(-c3ccccc3)cc2)C(=O)NCCC(=O)O)Oc2ccc(C)c(C)c2)cc1C`: 40.

`CCOC(=O)CCNC(=O)C(Cc1ccc(-c2ccccc2)cc1)NCP(=O)(OC(OC(=O)CC)C(C)C)OC(OC(=O)CC)C(C)C` (configuration not stated): in assay [1], the Ratio worked out at 503.

For `CCOC(=O)CCNC(=O)C(Cc1ccc(-c2ccccc2)cc1)NCP(=O)(OCOC(=O)C(C)C)OCOC(=O)C(C)C` (configuration not stated), in assay [1], the Ratio amounted to 535. At Neprilysin, `C[C@H](NC(=O)C(Cc1ccc(-c2ccccc2)cc1)NCP(=O)(O)O)C(=O)O` (some centres not stated) displayed a 50% inhibitory concentration (IC50) of 3 nM. Turning to `O=C(O)CCNC(=O)C(Cc1ccc(-c2ccc(F)cc2)cc1)NCP(=O)(O)O` (configuration not stated), the IC50 against Neprilysin was found to be 14 nM.

As to `O=C(CCNC(=O)[C@H](Cc1ccc(-c2ccccc2)cc1)NCP(=O)(Oc1ccccc1)Oc1ccccc1)OC1CCc2ccccc21` (some centres not stated), in assay [1], the Ratio is 69. Consider `O=C(CCNC(=O)[C@H](Cc1ccc(-c2ccccc2)cc1)NCP(=O)(O)Oc1ccccc1)OCc1ccccc1`, for which the Ratio in assay [1] was 16. Same read-out and setting: the same measure for `O=C(O)CCNC(=O)[C@H](Cc1ccc(-c2ccccc2)cc1)NCP(=O)(Oc1ccccc1)Oc1ccccc1`: 225.

On to `O=C(O)CCNC(=O)C(Cc1ccccc1)NCP(=O)(O)O` (configuration not stated), for which, at Neprilysin, the IC50 was found to be 1150 nM. As for `COc1cccc(OP(=O)(CN[C@@H](Cc2ccc(-c3ccccc3)cc2)C(=O)NCCC(=O)O)Oc2cccc(OC)c2)c1`, in assay [1], the Ratio stood at 240. As for `CCCCCCCC(=O)OC(OP(=O)(O)CNC(Cc1ccc(-c2ccccc2)cc1)C(=O)NCCC(=O)OCC)C(C)C` (configuration not stated), the Ratio in assay [1] was determined as 50.

With `CC(C)c1ccc(OP(=O)(CN[C@@H](Cc2ccc(-c3ccccc3)cc2)C(=O)NCCC(=O)O)Oc2ccc(C(C)C)cc2)cc1`, the Ratio in assay [1] was found to be 40. As for `CCOC(=O)CCNC(=O)C(Cc1ccc(-c2ccccc2)cc1)NCP(=O)(OC(OC(=O)C(C)C)C(C)C)OC(OC(=O)C(C)C)C(C)C` (configuration not stated), in assay [1], the Ratio is 97. At Neprilysin, `O=C(O)CCNC(=O)C(Cc1ccc(-c2ccccc2)cc1)NCP(=O)(O)O` (configuration not stated) returned an IC50 of 4 nM. On to `O=C(O)CCNC(=O)C(Cc1ccc(-c2ccccc2)cc1)NCP(=O)(O)OCc1ccccc1` (configuration not stated), for which, on Neprilysin, it took 1000 nM to reach half-maximal inhibition (IC50). Compound `O=C(O)CCNC(=O)C(Cc1ccccc1)CP(=O)(O)O` (configuration not stated) returned an IC50 against Neprilysin of 207 nM. Turning to `Cc1ccc(OP(=O)(CN[C@@H](Cc2ccc(-c3ccccc3)cc2)C(=O)NCCC(=O)O)Oc2ccc(C)cc2)cc1`, in assay [1], the Ratio is on record as 31. `O=C(O)c1ccc(NC(=O)C(Cc2ccc(-c3ccccc3)cc2)NCP(=O)(O)O)cc1` (configuration not stated) displayed an IC50 against Neprilysin of 10 nM. With `CCCc1ccc(OP(=O)(CN[C@@H](Cc2ccc(-c3ccccc3)cc2)C(=O)NCCC(=O)O)Oc2ccc(CCC)cc2)cc1`, the Ratio in assay [1] was found to be 18. As to `CCOP(=O)(CNC(Cc1ccc(-c2ccccc2)cc1)C(=O)NCCC(=O)O)OCC` (configuration not stated), the IC50 at Neprilysin was greater than 1000 nM. In turn, `O=C(O)CCNC(=O)C(Cc1ccccc1)CP(=O)(O)OCCc1ccccc1` (configuration not stated) had an IC50 on Neprilysin greater than 1000 nM.

Compound `O=C(O)CCNC(=O)[C@@H](Cc1ccc(-c2ccccc2)cc1)NCP(=O)(O)O` yielded an IC50 against Neprilysin of 1800 nM.

Take `CCOC(=O)CCNC(=O)C(Cc1ccc(-c2ccccc2)cc1)NCP(=O)(OC(OC(=O)CC)C1CCCCC1)OC(OC(=O)CC)C1CCCCC1` (configuration not stated): the Ratio in assay [1] was determined as 64. For `CCC(=O)OC(C)OP(=O)(CNC(Cc1ccc(-c2ccccc2)cc1)C(=O)NCCC(=O)O)OC(C)OC(=O)CC` (configuration not stated), the Ratio in assay [1] stood at 283. Regarding `CCN(CC)C(=O)COC(=O)CCNC(=O)[C@H](Cc1ccc(-c2ccccc2)cc1)NCP(=O)(Oc1ccccc1)Oc1ccccc1`, in assay [1], the Ratio is 135. Turning to `O=C(O)CCNC(=O)[C@H](Cc1ccc(-c2ccccc2)cc1)NCP(=O)(O)O`, on Neprilysin, the midpoint of inhibition, the IC50, lay at 1.9 nM. Regarding `O=C(N[C@H](C(=O)O)c1ccccc1)C(Cc1ccc(-c2ccccc2)cc1)NCP(=O)(O)O` (some centres not stated), the IC50 against Neprilysin amounted to 2 nM. For the compound `CCOC(=O)CCNC(=O)C(Cc1ccc(-c2ccccc2)cc1)NCP(=O)(O)O` (configuration not stated), at Neprilysin, the midpoint of inhibition, the IC50, lay at 120 nM. Consider `CCOC(=O)CCNC(=O)C(Cc1ccc(-c2ccccc2)cc1)NCP(=O)(OCOC(=O)C(C)(C)C)OCOC(=O)C(C)(C)C` (configuration not stated), for which the Ratio in assay [1] turned out to be 816. As for `CCN(CC)C(=O)COC(=O)CCNC(=O)[C@H](Cc1ccc(-c2ccccc2)cc1)NCP(=O)(O)Oc1ccccc1`, in assay [1], the Ratio is 9. With `COc1ccc(OP(=O)(CN[C@@H](Cc2ccc(-c3ccccc3)cc2)C(=O)NCCC(=O)O)Oc2ccc(OC)cc2)cc1`, in assay [1], the Ratio stood at 5.

`CCC(=O)OC(OP(=O)(CNC(Cc1ccc(-c2ccccc2)cc1)C(=O)NCCC(=O)O)OC(OC(=O)CC)C(C)C)C(C)C` (configuration not stated): the Ratio in assay [1] stood at 380. `O=C(O)CCNC(=O)C(Cc1ccccc1)OP(=O)(O)CCCCc1ccccc1` (configuration not stated) displayed an IC50 against Neprilysin greater than 1000 nM. Consider `O=C(CCNC(=O)[C@H](Cc1ccc(-c2ccccc2)cc1)NCP(=O)(Oc1ccccc1)Oc1ccccc1)OCc1ccccc1`, for which the Ratio in assay [1] turned out to be 75. With `O=C(O)CNC(=O)C(Cc1ccc(-c2ccccc2)cc1)NCP(=O)(O)O` (configuration not stated), it took 5 nM to reach half-maximal inhibition against Neprilysin (IC50).

For `O=C(O)CCNC(=O)[C@H](Cc1ccc(-c2ccccc2)cc1)NCP(=O)(O)Oc1ccccc1`, the Ratio in assay [1] was determined as 41. This compound also displayed an IC50 on Neprilysin of 238 nM. For `CC(C)(C)C(=O)OCOP(=O)(CNC(Cc1ccc(-c2ccccc2)cc1)C(=O)NCCC(=O)O)OCOC(=O)C(C)(C)C` (configuration not stated), the Ratio in assay [1] is 322. On to `CC(C)N(C(=O)COC(=O)CCNC(=O)[C@H](Cc1ccc(-c2ccccc2)cc1)NCP(=O)(O)Oc1ccccc1)C(C)C`, for which the Ratio in assay [1] is reported as 5. `O=C(O)CCNC(=O)C(Cc1ccccc1)OP(=O)(O)CCc1ccccc1` (configuration not stated) showed an IC50 on Neprilysin greater than 1000 nM. Still for that read-out and setting: the same measure for `O=C(O)CCNC(=O)C(Cc1ccccc1)OP(=O)(O)CNC(=O)OCc1ccccc1` (configuration not stated): greater than 1000 nM. In the case of `CC(C)C[C@H](NP(=O)(O)O[C@@H]1O[C@@H](C)[C@H](O)[C@@H](O)[C@H]1O)C(=O)N[C@@H](Cc1c[nH]c2ccccc12)C(=O)O` [PHOSPHORAMIDON], on Neprilysin, the IC50 is 27 nM.
